High-throughput results (PubChem)
TNAP inh no acc: inhibitors of human TNAP without phosphate acceptor | P05186 | purified TNAP, CDP-star luminescence, 30 min | inhibition, % at 20 µM | 200,000 compounds, 0.26% hits | AID 1012;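 active means tissue-nonspecific alkaline phosphatase inhibition above about 50% at 20 µM in the single-dose screen, limit read from the data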
Target sequence (P05186 whole entry, looked up): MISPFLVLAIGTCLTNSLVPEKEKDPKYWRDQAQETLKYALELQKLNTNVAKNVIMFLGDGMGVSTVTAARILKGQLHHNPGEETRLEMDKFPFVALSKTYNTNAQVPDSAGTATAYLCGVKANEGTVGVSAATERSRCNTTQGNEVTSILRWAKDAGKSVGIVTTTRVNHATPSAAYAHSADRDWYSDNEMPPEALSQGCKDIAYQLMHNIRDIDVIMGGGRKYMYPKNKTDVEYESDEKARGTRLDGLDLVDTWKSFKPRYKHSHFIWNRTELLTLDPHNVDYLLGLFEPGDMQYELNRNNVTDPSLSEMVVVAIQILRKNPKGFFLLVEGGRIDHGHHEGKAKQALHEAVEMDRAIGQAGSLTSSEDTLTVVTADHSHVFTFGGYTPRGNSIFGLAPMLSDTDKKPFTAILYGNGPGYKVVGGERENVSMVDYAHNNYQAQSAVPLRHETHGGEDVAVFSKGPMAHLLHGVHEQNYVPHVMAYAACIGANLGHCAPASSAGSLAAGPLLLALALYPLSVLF
TNAP inh hiacc: TNAP (human) inhibition, high acceptor | P05186 | purified TNAP, CDP-star luminescence, 1 M DEA | inhibition, % at 20 µM | 200,000 compounds, 0.03% hits;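 active means over 50% inhibition of tissue-nonspecific alkaline phosphatase at 20 µM in the single-dose screen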
ABCB6 inh MLPCN: human ABCB6 transporter inhibition | Q9NP58 | K562-ABCB6 porphyrin accumulation, flow cytometry, 1 h; stronger effect = lower value | fluorescence ratio to DMSO, % at 10 µM | 360,000 compounds, 0.19% hits | AID 602162;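 active means fluorescence ratio to DMSO below 75%, the collection mean minus 3 SD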;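 further: signal is porphyrin accumulated inside mitochondria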
TNAP act hiacc: TNAP (human) activation, high acceptor | P05186 | purified TNAP, CDP-star luminescence, 1 M DEA, 30 min; stronger effect = higher value; 0 = EDTA background, 1 = DMSO-only activity | activation factor at 20 µM | 200,000 tested, under 10 active;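 active means activation factor at least 2 at 20 µM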
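system = human TNAP | amount = enzyme diluted 1/800 final | reagent = 100 µM CDP-star substrate | signal = luminescent substrate turnover signal | dosing = one dose, 20 µM | benchmarks = EDTA negative control, DMSO positive control | measure = activation factor | timing = 30 min reaction, room temperature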
CHT PAM: allosteric activators of human choline transporter CHT | Q9GZV3 | CHT-expressing cells, membrane potential dye, choline EC20; stronger effect = higher value; LV-AA mutant CHT in HEK293 cells | B-score at 10 µM | 310,000 compounds, 0.49% hits | AID 488977;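 active means initial fluorescence not abnormally high and integrated response B-score, plate-corrected, over 3 SD above library mean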
CHT inh: inhibits the human high affinity choline transporter. Q9GZV3. CHT-expressing cells, membrane potential dye, choline response; stronger effect = lower value. B-score at 10 µM. 310,000 compounds, 0.86% hits. AID 488975;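 active means B-score over 3 SD under the library average, and starting fluorescence ratio not unusually high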;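 further: choline stimulus applied at its EC90 after an EC20 pre-addition; B-score computed on integrated fluorescence ratio after choline addition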
CHT activ conf: human CHT activation, confirmatory screen; shares compounds with CHT PAM; CHT-expressing cells, membrane potential dye fluorescence (FDSS); % of choline EC20–EC90 response window; HEK293 expressing CHT LV-AA mutant; choline added at its EC20; activation, % at 10 µM; 2,500 compounds, 91% hits; AID 504833;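 active means primary screen active, with duplicate mean activation above negative control mean plus 3 SD, cut at about 11% in these data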
HEK293 MP dye: CHT activator counter-screen hit in parental HEK293 cells; shares compounds with CHT PAM; membrane potential dye fluorescence (FDSS); measured after EC20 choline addition; ratio readout change at 10 µM, hits read low; 2,500 compounds, 62% hits; AID 623908;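 active means duplicate-averaged ratio beyond 3 SD from buffer wells, up or down, though filed actives are nearly all decreases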
Large screens that a line does not name were inactive (follow-up assays come after a bar, where shown). The list is not random: actives were taken first. Their share in the collection is about 1.4%.

Cc1ccc(C(=O)N/N=C\c2ccccn2)cn1	none (no result: TNAP inh no acc, TNAP inh hiacc, TNAP act hiacc) | CHT activ conf 39.8 | HEK293 MP dye -37.7
c1cc2c3c(cccc3c1)C(N1CCOCC1)=N2	CHT PAM 8.55 (no result: TNAP inh no acc, TNAP inh hiacc, TNAP act hiacc) | CHT activ conf 56.2 | HEK293 MP dye -67.7
O=C(CN1C(=O)CCC1=O)Nc1nc(-c2nc3ccccc3s2)cs1	none | CHT activ conf 18.2 | HEK293 MP dye inactive
CC(=O)c1ccc2c(c1)N(CCCN1CCC(CCO)CC1)c1ccccc1S2	CHT PAM 9.08 (no result: TNAP inh no acc, TNAP inh hiacc, TNAP act hiacc) | CHT activ conf 46.3 | HEK293 MP dye -48.8
COc1cc(S(=O)(=O)Nc2cccc(C(=O)O)c2)c(OC)cc1Cl	none
CCOC(=O)C1(CC2CCCCO2)CCN(Cc2cc(F)ccc2-n2cccn2)CC1 (configuration not stated)	CHT PAM 9.4 | CHT activ conf 49 | HEK293 MP dye inactive
CCCCn1c(=O)[nH]c(=O)c2c1nc(CN1C(=O)c3ccccc3S1(=O)=O)n2CCC	none
COc1cc2c(C(=O)NCCCOC(C)C)cn(CC(C)C)c(=O)c2cc1OC	none
NNC(=O)c1ccc(NS(=O)(=O)c2ccc(Br)cc2)cc1	none (no result: TNAP inh no acc, TNAP inh hiacc, ABCB6 inh MLPCN, TNAP act hiacc)
Cc1ccc(S(=O)(=O)N2CCC(=O)N(CCO)CC2)cc1	none
CCOC(=O)c1ccc(-c2cc(C)no2)[nH]1	none
Cc1oc2c(c(=O)c1C)C(=O)CC(c1ccccc1)C2 (configuration not stated)	none
CC1CCN(c2ccccc2NC(=O)c2ccc(F)cc2)CC1	CHT PAM 9.34 | CHT activ conf 22.9 | HEK293 MP dye inactive
CCOCCCNCC(O)c1ccccc1 (configuration not stated)	none
COc1cccc(/C=N/NC(=O)c2ccc(=O)n(C)c2)c1OC	CHT PAM 6.3 | CHT activ conf 14 | HEK293 MP dye -32
CCN1CCCC1CNC(=O)COc1cc(=O)n(C)c2ccccc12 (configuration not stated)	CHT PAM 7.2 | CHT activ conf 43 | HEK293 MP dye -39
CC(C)C[C@@H](COc1ccccc1)N1CCN(Cc2ccccc2)CCC1=O	CHT PAM 6.3 (no result: TNAP inh no acc, TNAP inh hiacc, ABCB6 inh MLPCN, TNAP act hiacc) | CHT activ conf 16 | HEK293 MP dye inactive
COc1ccc2nc(C)cc(SCC(=O)O)c2c1	none
C=CCOC(=O)c1cn(CC)c2nc(C)ccc2c1=O	CHT PAM 10 | CHT activ conf 73 | HEK293 MP dye -67
c1ccc(CN2c3ccccc3-c3nc4ccccc4n3C2c2ccccn2)cc1 (configuration not stated)	CHT PAM 6.4 | CHT activ conf 52 | HEK293 MP dye inactive
CCc1nccn1CCC(=O)NC1CC(C)(C)Cc2c1cnn2-c1cccc(F)c1 (configuration not stated)	none (no result: TNAP inh no acc, TNAP inh hiacc, TNAP act hiacc)
CC1CN(C2=Nc3cccc4cccc2c34)CC(C)O1 (configuration not stated)	none | CHT activ conf 57.6 | HEK293 MP dye -56.4
CCn1cc(C(=O)OCC(=O)Nc2c(C)n(C)n(-c3ccccc3)c2=O)c(=O)c2ccc(C)nc21	CHT PAM 11 | CHT activ conf 78 | HEK293 MP dye -72
O=[N+]([O-])c1ccc(C[n+]2cccc3ccccc32)cc1	CHT PAM 8.1 | CHT activ conf 47.5 | HEK293 MP dye -45.5
CCCn1cc2c(c1-c1ccc(C)cc1)c(=O)n(C)c(=O)n2C	none
CCC(=O)Nc1ccc(C(=O)Cn2ncc(Cl)c(Cl)c2=O)cc1	none (no result: TNAP inh no acc, TNAP inh hiacc, TNAP act hiacc)
Clc1ccc(CN2C3=NCCN3c3ccccc32)cc1Cl	none | CHT activ conf 23.2 | HEK293 MP dye inactive
O=[N+]([O-])c1cccc(N=Nc2ccc(O)cc2O)c1	none (no result: TNAP inh no acc, TNAP inh hiacc, TNAP act hiacc, CHT PAM, CHT inh)
Cc1noc(C)c1CSCc1ccc(Cl)cc1	none
COc1cc(OC)c([N+](=O)[O-])cc1/C=N/NC(=O)c1ccncc1	none | CHT activ conf 37.4 | HEK293 MP dye -38.4
CCN(CC)C(=O)C1CCN(Cc2cn(C)nc2-c2ccc(Oc3ccccc3)cc2)CC1	none | CHT activ conf inactive | HEK293 MP dye inactive
CCn1cc(C(=O)OCc2ccc(F)cc2)c(=O)c2ccc(C)nc21	CHT PAM 8 | CHT activ conf 56 | HEK293 MP dye -87
CC(=O)N1CCN(c2ccccc2NC(=O)COc2cc(C)ccc2C(C)C)CC1	CHT PAM 10 | CHT activ conf 44 | HEK293 MP dye inactive
C/C(=N\NC(=O)Cc1ccc(F)cc1)c1ccc(O)cc1	none
CCCCOc1ccc2ccccc2c1C=O	none
Cc1cc(C)c(C)c(S(=O)(=O)N2CCN(C(=O)c3ccco3)CC2)c1C	none (no result: TNAP inh no acc, TNAP inh hiacc, TNAP act hiacc)
NC(c1csc(Nc2nccc(C(F)(F)F)n2)n1)C1CCCCC1 (configuration not stated)	none (no result: TNAP inh no acc, TNAP inh hiacc, TNAP act hiacc, CHT PAM, CHT inh)
COc1ccc(S(=O)(=O)NC(=O)C2(C)CCN2C(=O)c2cccc(F)c2)cc1 (configuration not stated)	none (no result: TNAP inh no acc, TNAP inh hiacc, TNAP act hiacc, CHT PAM, CHT inh)
Cc1cc(SCC(=O)Nc2cccc(S(N)(=O)=O)c2)c(C)cc1Br	none
O=C(COC(=O)C1CCN(c2ccc(C(F)(F)F)cn2)CC1)NC1CCCCC1	none (no result: TNAP inh no acc, TNAP inh hiacc, TNAP act hiacc) | CHT activ conf inactive | HEK293 MP dye inactive
Cc1ccc(-n2cccn2)c(CN2CCCC(CNC(=O)c3ccc(F)cc3)C2)c1 (configuration not stated)	none | CHT activ conf 39 | HEK293 MP dye inactive
COc1ccccc1CNc1nc2ccccc2n1CCN1CCCCC1	CHT PAM 6.3 | CHT activ conf 40 | HEK293 MP dye -22
Nc1sc(-c2ccccc2)n[n+]1Cc1cccc2cccnc12	CHT PAM 7.82 (no result: TNAP inh no acc, TNAP inh hiacc, TNAP act hiacc) | CHT activ conf 12.4 | HEK293 MP dye inactive
CC1=C(C(=O)OCCBr)C(c2cccc3ccccc23)NC(=O)N1 (configuration not stated)	none (no result: TNAP inh no acc, TNAP inh hiacc, TNAP act hiacc)
CCN(CC)CCCN(C(=O)c1cccs1)c1nc(-c2ccc(OC)cc2)cs1	CHT PAM 6.3 | CHT activ conf 48 | HEK293 MP dye -47
COc1ccc(-c2[nH]ncc2CN(C)Cc2nonc2C)c(OC)c1	none
COc1ccc(-n2nc(C(=O)NCC(=O)NCCc3ccc(OC)c(OC)c3)c3ccccc3c2=O)cc1Cl	none (no result: TNAP inh no acc, TNAP inh hiacc, TNAP act hiacc)
CC1CCN(CCCNC(=O)COc2cc(=O)n(C)c3ccccc23)CC1	none | CHT activ conf 43 | HEK293 MP dye -33
CCN(CC)CCCN(C(=O)c1ccc(Br)cc1)c1nc(-c2ccc(OC)cc2)cs1	none (no result: TNAP inh no acc, TNAP inh hiacc, TNAP act hiacc)
CCC1=[N+](CC(=O)c2ccc(C)cc2)CCn2c(C)ccc21	none | CHT activ conf 32 | HEK293 MP dye inactive
CC(C)n1cnc2c(Nc3cccc(Cl)c3)nc(NCCCO)nc21	none (no result: TNAP inh no acc, TNAP inh hiacc, TNAP act hiacc) | CHT activ conf inactive | HEK293 MP dye inactive
